T cell HTS – modulates CD8 T cell binding to vesicles | 2C CD8+ T cell-vesicle binding, flow cytometry; hits give low values | response (vesicle binding), % at 7 µM | hit rate 0.068% among 330,000;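 active means response, share of CD8 T cells binding vesicles, and their 90th percentile fluorescence all below set limits, cut at about 80% in these data, passing the limit was not always enough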;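 further: values below 100% mean blocked vesicle binding to the CD8+ T cells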
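material = purified 2C TCR transgenic mouse naive CD8+ T cells | controls = Unloaded micro-vesicles (low), QL9 vesicles with 0.7% DMSO (high) | detection = cytometric PE anti-B7-1 and Alexa647 anti-CD8 signals after 1% paraformaldehyde fixation | incubation = binding step 1.5 h, 37 °C, antibody labelling 20 min, ice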
PKA-R2B activ – activators of human PKA-R2B complex | activation, % at 11.4 µM | PKA-R2B holoenzyme dissociation, Cy5-IP20 fluorescence polarization; R2B truncated from residue 108, S112A mutant; 0% DMSO only, 100% 113 µM cGMP | P22694+P31323 | hit rate 0.079% among 340,000;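 active means activation above a cutoff set at the mean over all compounds plus 3 SD, cut at about 18% in these data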;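 further: higher means more holoenzyme dissociation and a rise in polarization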
PfG6PD inh – PfG6PD (Plasmodium falciparum) enzyme inhibition. AID 504690. hit rate 0.78% among 350,000. inhibition, % at 20 µM. PfGluPho enzyme, NADPH resazurin-diaphorase fluorescence;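 active means inhibition reaching at least a set limit at 20 µM in the primary screen, cut at about 59% in these data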
PKA-R1A act – PKA-R1A complex activation; PKA-R1A dissociation, Cy5-IP20 fluorescence polarization; scaled: DMSO 0%, 113 µM cGMP 100%; P00514+P68181; activation, % at 11.4 µM; hit rate 0.083% among 340,000;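 active means percent activation above the mean of all tested compounds plus 3 SD, cut at about 19% in these data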;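 further: higher means more PKAc released from R1A so a rise in polarization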
ATG4B inhibitor – ATG4B (human) cysteine protease inhibition; AID 504462; Q9Y4P1; inhibition, % at 8.33 µM; ATG4B cleavage of LC3-PLA2, NBD-HPC fluorescence, 1 h; hit rate 0.51% among 340,000; in the data active means inhibition above about 40%
HKDC1 inh – blocks human hexokinase HKDC1 activity | Q2TB90 | recombinant HKDC1, G6PDH/diaphorase resazurin coupled fluorescence | inhibition, % at 20 µM | hit rate 0.16% among 340,000;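 active means inhibition above about 35% when tested at 20 µM, limit read from the data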
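Material – in-house recombinant HK5 (HKDC1) enzyme · Quantity – HKDC1 at 5 µg/mL · Buffer or medium – pH 8.0 Tris buffer with 10 mM MgCl2 · Reagent – glucose with 1 mM ATP · Dosing – single 20 µM dose · Times – reaction time 90 min, room temperature, protected from light · Technique – resorufin fluorescence at 613 nm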
PfG6PD confirm – PfG6PD inhibition, single-dose confirmed | shares compounds with PfG6PD inh | AID 504753 | hit rate 34% among 2,400 | inhibition, % at 20 µM | recombinant PfGluPho, NADPH-diaphorase-resazurin fluorescence;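 active means inhibition of at least 50% at 20 µM in any single replicate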
Diaphorase 10uM – inhibits diaphorase or oxidizes, flagging false PfG6PD hits; shares compounds with PfG6PD inh; diaphorase-coupled resazurin reduction, fluorescence, NADPH 10 uM; inhibition, % at 20 µM; hit rate 39% among 820; AID 504862;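 active means average inhibition reaching 50% or more with the compound at 20 µM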;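 further: resorufin red fluorescence formed as diaphorase reduces resazurin using NADPH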
Diaph ctr 30uM – inhibits diaphorase or oxidizes, flagging false PfG6PD hits. inhibition, % at 20 µM. AID 504863. shares compounds with PfG6PD inh. hit rate 29% among 820. Diaphorase/resazurin coupled assay, resorufin fluorescence, 30 uM NADPH;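 active means inhibition averaging 50% or more, tested at 20 µM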
Numbers stand for hits; n = inactive; x = no result given. A selection: hits, their analogues and other compounds. The true share with any hit is near 1.6%.

SMILES | T cell HTS | PKA-R2B activ | PfG6PD inh | PKA-R1A act | ATG4B inhibitor | HKDC1 inh | PfG6PD confirm | others
NNC(=O)c1cccc(S(=O)(=O)Nc2cccc(C(F)(F)F)c2)c1 | n | n | n | n | n | n | x
CCc1nnc(NC(=O)c2ccc(Cl)nc2)s1 | n | n | 77.7 | n | n | n | 56.9 | Diaphorase 10uM=n;Diaph ctr 30uM=n
Cc1cc(O)c(C(C)C)cc1N=Cc1ccc(N(C)C)cc1 | x | n | 106 | n | n | n | 83 | Diaphorase 10uM=87;Diaph ctr 30uM=n
CCOC(=O)c1c(NC(=O)CSc2nnc(Cc3ccccc3)o2)sc(C(C)=O)c1C | n | n | n | n | n | n | x
O=[N+]([O-])c1c(NCCCO)cc(Sc2nc3ccccc3s2)c2nonc12 | n | n | 77.2 | n | n | n | 53.8 | Diaphorase 10uM=n;Diaph ctr 30uM=n
O=S(=O)(/N=C(\c1ccc(F)cc1)N1CCOCC1)c1ccccc1 | x | n | n | n | x | x | x
Clc1ccc2[nH]cc(-c3nnnn3-c3ccccc3)c2c1 | n | n | 96.5 | n | n | n | n
O=[N+]([O-])c1ccc(COc2ccc(Br)cc2CN2CCOCC2)cc1 | n | n | 65.3 | n | n | n | n
Oc1c(Br)cc(/C=N/Nc2nncc3ccccc23)cc1Br | n | x | 63 | x | n | n | n
O=C(Nc1nnc(C2CC2)s1)c1ccc(Cl)nc1 | n | n | 80.3 | n | n | n | 57.6 | Diaphorase 10uM=63.6;Diaph ctr 30uM=n
FC(F)Oc1ccc(NC(=S)NCc2ccccc2)cc1 | n | n | n | n | n | n | x
COc1cc(/C=N/N2C(C)CCCC2C)cc(OC)c1O (stereo not drawn) | n | n | 84.4 | n | n | n | n
Cc1nc2cc(NC(=O)N3CCN(c4ccccn4)CC3)ccc2o1 | n | n | n | n | n | n | x
O=C(Nc1ccc(N2CCOCC2)c(Cl)c1)c1ccc(Br)o1 | n | n | 82 | n | n | n | n
FC(F)Oc1ccccc1NC(=S)Nc1cccnc1 | n | n | n | n | n | n | x
Cc1cccc(-n2ncc3c2CCCC3NC(=O)C2=CC(=O)CC(C)(C)O2)c1C (stereo not drawn) | n | n | n | n | n | n | x
Cc1cccc(N=Cc2cc3c(cc2[N+](=O)[O-])OCO3)c1 | n | n | n | n | n | n | x
NC(=O)c1ccc(C(F)(F)F)n(Cc2ccc(Cl)cc2)c1=O | n | n | n | n | n | n | x
Cc1ccc(NC2Sc3ccccc3NC2=O)cc1Cl (stereo not drawn) | n | n | 82 | n | n | n | n
Cc1ccc(NC(=O)CN2CCCC2)c2c1CC(C)(C)O2 | n | n | n | n | n | n | x
Cc1cccc(S(=O)(=O)N(C)C[C@@H]2OCc3cnnn3CCCC(=O)N([C@@H](C)CO)C[C@@H]2C)c1 | x | n | n | n | x | x | x
Cc1ccc(/C=C/C(=O)NC2CCCCCCC2)o1 | n | n | 81 | n | n | n | 52 | Diaphorase 10uM=n;Diaph ctr 30uM=n
CC1CC(C)(C)CC2(C1)NC(=O)N(CC(=O)Nc1ccc3c(c1)OCO3)C2=O (stereo not drawn) | x | n | n | n | x | x | x
O=C(Nc1sc2c(c1C(=O)O)CCCCC2)c1ccccc1F | n | n | 62 | n | n | n | n
Cc1ccc(SCCC(=O)N/N=C/c2ccccc2O)cc1 | n | n | 77 | n | n | n | n
SMILES | T cell HTS | PKA-R2B activ | PfG6PD inh | PKA-R1A act | ATG4B inhibitor | HKDC1 inh | PfG6PD confirm | others
O=Cc1cccc(Oc2ncccn2)c1 | n | n | n | n | n | n | x
CCOC(=O)c1cnc(-c2ccccc2O)nc1Cl | n | n | 60 | n | n | n | n
Cc1cc(C)c2c(-n3cccc3)c(C(=O)O)sc2n1 | n | n | n | n | n | n | x
O=C(NC1CC1(c1ccccc1)c1ccccc1)c1ccccc1 (stereo not drawn) | x | n | 77 | n | n | n | n
COc1ccc(-n2c(CCC(=O)O)ccc2-c2ccc(F)cc2)c(OC)c1 | n | n | n | n | n | n | x
Cc1ccc(-n2cc(CN3CCNC(=O)CC3)c(-c3ccc(F)cc3)n2)cc1 | n | n | n | n | n | n | x
N#Cc1ccccc1S(=O)(=O)N1CCNS(=O)(=O)c2ccccc21 | x | n | n | n | n | n | x
COc1ccc(C(=O)c2c(C(F)(F)F)oc3c2C(=O)c2ccccc2C3=O)cc1 | n | n | 76 | n | n | n | 35 | Diaphorase 10uM=n;Diaph ctr 30uM=n
Cc1ccc(-n2c(C)cc(C(=O)CSc3nncs3)c2C)cc1 | n | n | 62 | n | n | n | n
Cc1cc(C)nc(NC(=O)/C=C/c2ccccc2Cl)n1 | n | n | n | n | n | n | x
O=C(N=Nc1c(O)[nH]c2ccccc12)c1cc(-c2cccs2)[nH]n1 | n | n | 92 | n | n | n | n
CCCCCCN1C[C@H](n2cc(-c3ccc(F)cc3)nn2)[C@@H](O)C[C@@H]1c1ccc(Cl)cc1 | x | n | n | n | x | x | x
O=c1c2cn[nH]c2[nH]c(=S)n1-c1ccccc1 | n | n | 59 | n | n | n | n
O=C(Nc1ccc2nc(-c3ccccc3)[nH]c2c1)c1cccs1 | n | n | 76 | n | n | n | n
CCOc1ccccc1NC(=O)CSc1nnc(-c2cnccn2)n1CC | n | n | 73.0 | n | n | n | n
Cc1cc(C)c2c(-n3cccc3)c(NC(=O)OC(C)C)sc2n1 | n | n | 62 | n | n | n | n
C=CCn1c(SCC(=O)Nc2c(C)cccc2C)nnc1-c1cnccn1 | n | n | n | n | n | n | x
CC1=CC(C)(C)N2C(=O)C(=Nc3ccc(O)cc3)c3cccc1c32 | n | n | 94 | n | n | n | n
COc1ccc(-c2csc(NC(=O)CS(=O)(=O)c3ccccc3)n2)cc1 | n | n | 68 | n | n | n | n
CC1(C)Cc2[nH]c(=S)c(C#N)cc2CO1 | n | n | 63 | n | n | n | n
CC(=O)c1ccc(NC(=S)Nc2cccc3cnccc23)cc1 | n | n | 64 | n | n | n | n
Cc1ccc(C(=O)COC(=O)C2CC3CCCC(C2)C3=O)cc1[N+](=O)[O-] (stereo not drawn) | n | n | n | n | n | n | x
CCN(C(=O)c1cc2c(=O)[nH]c3ccc(C)cc3c2s1)c1ccc(F)cc1 | n | n | n | n | n | n | x
